From PubChem
Only a selection was taken, and hits are over-represented in it overall.
L major viab – Leishmania major promastigote growth inhibition, primary screen. AID 1063, 2008. 200,000 tested, 9% active. Leishmania major promastigotes, resazurin fluorescence viability. inhibition, % at 10 µM; in the data active = inhibition above about 50%;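 also: promastigotes grown with compound for 44 hours at 28 °C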
Mdm2 ligase inh – MDM2-luciferase reporter signal enhancers, primary screen, MDM2 E3 ligase inhibitor project, cell-based, luminescence, 1536-well; E3 ubiquitin-protein ligase Mdm2 (Homo sapiens), Q00987; cell-based MDM2 ubiquitination luciferase reporter, 2 h; 0 = plate control, 100 = twice control, blank-subtracted; signal enhancement, % at 5 µM; 210,000 tested, 0.11% active;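 active = signal enhancement of 30% or more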;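 also: luminescence tracks abundance of the self-degrading MDM2-luciferase fusion protein; higher signal means inhibition of MDM2 E3 ligase activity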
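System: stable MDM2–luciferase fusion reporter cells / Input: 2000 cells seeded into each well / Schedule: 4 h settle plus 2 h compound, 37 °C / Compound: single-point 5 µM / Buffer or medium: cells held in DMEM / Benchmarks: control and blank well means / Evaluation: percent signal gain over controls, blank-subtracted / Measured by: luciferase luminescence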
S1P4 antagonist – S1P4 receptor antagonists, primary screen, cell-based; S1P4-expressing cells, antagonist mode, reporter read-out; 220,000 tested, 0.26% active; AID 1510, 2009; inhibition, % at 4.98 µM; in the data active = inhibition above about 29%;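 also: 0% = wells stimulated with agonist and 100% = vehicle wells without agonist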
Target sequence (O95977 whole entry, looked up): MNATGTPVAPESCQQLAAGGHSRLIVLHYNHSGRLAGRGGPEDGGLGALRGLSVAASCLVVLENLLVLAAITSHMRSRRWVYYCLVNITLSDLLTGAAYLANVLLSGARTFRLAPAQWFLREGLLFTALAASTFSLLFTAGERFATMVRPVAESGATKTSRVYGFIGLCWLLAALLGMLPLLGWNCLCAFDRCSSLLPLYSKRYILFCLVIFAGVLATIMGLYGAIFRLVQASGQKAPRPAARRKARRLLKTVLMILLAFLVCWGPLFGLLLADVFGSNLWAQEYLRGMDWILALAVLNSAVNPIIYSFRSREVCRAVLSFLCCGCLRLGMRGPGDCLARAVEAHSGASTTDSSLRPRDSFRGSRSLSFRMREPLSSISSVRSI
S1P4 ag – S1P4 receptor agonists, primary screen, cell-based. activation, % at 4.98 µM. S1P4-expressing cell line, agonist reporter assay. AID 1509, 2009. 220,000 tested, 0.35% active; in the data active = activation above about 11%;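 also: 0% = DMSO vehicle and 100% = reference agonist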
S1P3 antag – S1P3 receptor antagonists, primary screen, cell-based; Sphingosine 1-phosphate receptor 3 (Homo sapiens), Q99500; CHO S1P3 NFAT-BLA reporter, FRET fluorescence, antagonist mode; inhibition, % at 4.98 µM; 170,000 tested, 0.27% active; AID 485, 2006;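 active = inhibition above the plate cutoff, the mean inhibition of test wells on that plate plus 3 SD, cut at about 28% in these data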;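 also: cells challenged with S1P at its EC80 of 0.8 µM; blue over green emission ratio from cleaved BLA substrate after 4 h stimulation; 0% = S1P-stimulated wells and 100% = unstimulated DMSO-only wells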
Numbers without * were called inactive; . = no result given.

SMILES | L major viab | Mdm2 ligase inh | S1P4 antagonist | S1P4 ag | S1P3 antag
NC(=O)c1ncn([C@@H]2O[C@H](CO)[C@@H](O)[C@H]2O)c1O | -7 | . | -5 | 1 | -8
CCOC(=O)c1[nH]c(C)c(C(=O)OCC)c1C | 6 | -14 | -23 | 0 | -2
CC1CCCCC1NC(=O)NC(=O)CCl (stereo unspecified) | 98* | 12 | -10 | -3 | 9
Cc1c(N=C2C=CC(=O)c3ccccc32)c(=O)n(-c2ccccc2)n1C | 101* | -9 | 4 | 0 | -2
COc1ccc(S(=O)(=O)N/N=C(/C)c2cccc(NC(=O)c3ccccc3Cl)c2)cc1 | 97* | -6 | -11 | 0 | .
CCn1c(N)c(C(=O)NC)sc1=S | -13 | -19 | -11 | 0 | 1
CCOC(=O)c1cnc2sc3c(n2c1=O)CCCC3 | 100* | -13 | -19 | 1 | 2
Cc1cc(NCCN2CCOCC2)n2nc(C)c(-c3ccc(Cl)cc3)c2n1 | 94* | -10 | 0 | -1 | 6
c1coc(-c2nc3nc4ccccc4nc3n2-c2ccc3c(c2)OCCO3)c1 | 84* | -8 | -7 | -1 | .
Cc1ccc(C(=O)NC(NCc2ccco2)C(Cl)(Cl)Cl)cc1 (stereo unspecified) | 60* | 1 | 7 | -2 | 3
O=C(NNc1ccccc1[N+](=O)[O-])Nc1ccc(Cl)c(Cl)c1 | 78* | 2 | -16 | 0 | -10
COc1ccccc1/C=C/C(=O)NCC(=O)N/N=C(\CCC(=O)O)c1ccccc1 | 99* | -10 | -16 | 0 | -5
Cc1ccc2c(c1)n([O-])c1c([n+]2=O)CCCC1 | -4 | -9 | -13 | 2 | .
CC(C)CC1CC(C)(c2csc(NNC(=O)c3ccccc3)n2)OC1=O (stereo unspecified) | 3 | -4 | -1 | -1 | -25
CC1CCCCN1c1ncnc2ccccc12 (stereo unspecified) | 10 | 5 | -22 | -2 | .
CCOC(=O)Cc1csc(NC(=O)c2cc3c(s2)CCCC3)n1 | 91* | -6 | -21 | -2 | .
Fc1ccccc1N1CCN(CC2CC3C=CC2C3)CC1 (stereo unspecified) | 89* | -1 | -13 | -1 | .
Cc1cc(C)c(C)c(OCCOCCN2CCN(C)CC2)c1 | -2 | 1 | -12 | 2 | -6
Cc1ccc2cccc(OCC(=O)N3CC(C)CC(C)C3)c2n1 (stereo unspecified) | -3 | -23 | 0 | 0 | -6
O=S(=O)(c1ccc(F)cc1)N1CCC(N2CCCC2)CC1 | 43 | -5 | 3 | 0 | -19
Cc1cc(C)cc(OCc2nnc(SCC(=O)OC(C)C)o2)c1 | -2 | -13 | -6 | 0 | .
CNC(=S)Nc1ccc(C23CC4CC(CC(C4)C2)C3)cc1 | 51* | -2 | 10 | -3 | -1
COc1ccc(-c2cn[nH]c2-c2ccc(OCc3ccc([N+](=O)[O-])cc3)cc2O)cc1OC | . | . | 2 | 0 | 15
CCCCNCc1ccc(OCc2ccc(Cl)nc2)c(OC)c1 | . | -12 | -8 | 1 | 3
COc1ccc(/C=C2\SC(=O)N(CCNC(=O)CCS(=O)(=O)c3ccc(C)cc3)C2=O)cc1 | 10 | -10 | 2 | -3 | 11
SMILES | L major viab | Mdm2 ligase inh | S1P4 antagonist | S1P4 ag | S1P3 antag
CCN1C(=O)/C(=C\c2nc3ccccc3c(=O)n2CC)c2ccccc21 | 96* | -19 | 0 | -1 | -16
COc1ccc(C2C(C#N)=C(N)N(c3cccnc3)C3=C2C(=O)CCC3)cc1Cn1cc([N+](=O)[O-])cn1 (stereo unspecified) | 89* | -3 | -2 | 0 | .
CCOc1cc(/C=N/O)ccc1OCc1ccc([N+](=O)[O-])cc1 | 58* | -5 | -29 | 0 | -2
COc1cc(C(C)=O)ccc1OCCN1CCC(Cc2ccccc2)CC1 | 90* | -11 | 6 | -2 | -10
CC(Cc1cccs1)NC(=S)Nc1ccc(Cl)c(Cl)c1 (stereo unspecified) | 71* | -7 | 17 | -2 | -3
O=C(c1c(F)cccc1F)N1CCN=C1SCc1ccccc1 | . | 0 | 8 | 1 | 7
COc1ccc(C(=O)/C=C\N2CCOCC2)cc1 | 0 | -7 | -2 | 1 | -61
COc1ccc(-n2nc([N+](=O)[O-])c(=NCCc3ccc(Cl)cc3)n2O)cc1 | 26 | 1 | 3 | 0 | .
Cc1cccc(-n2c(C)cc(/C=C3\C(=N)N4N=C(CC(C)C)SC4=NC3=O)c2C)c1 | 59* | 4 | -19 | 0 | 4
CNC(=S)NNC(=O)c1sc(-c2cc(C)on2)nc1C | . | -5 | 11 | -1 | -23
COc1ccc(CNC(=O)c2cc(-c3cc(C)ccc3O)n[nH]2)cc1 | . | -9 | -16 | 2 | -4
CCc1ccc(-n2c(C)n[nH]c2=S)cc1 | -6 | 15 | 12 | -1 | -15
CCOc1ccc2c(c1)C(C)=CC(C)(C)N2C(=O)Nc1ccccc1 | 50* | -18 | -9 | 3 | .
c1ccc(COc2ccc(OCCn3cncn3)cc2)cc1 | -5 | -18 | -1 | 0 | -16
O=C(NC(Cc1ccccc1)C(=O)O)c1ccc(S(=O)(=O)N2CCCC2)cc1 (stereo unspecified) | 72* | -4 | -3 | 1 | 12
Cn1cnnc1SCC(=O)Nc1ccccc1Oc1ccccc1 | -20 | -7 | -1 | -1 | -11
O=S(CC1CC1(Cl)Cl)CC1CC1(Cl)Cl (stereo unspecified) | -3 | -23 | -1 | 2 | 5
O=[N+]([O-])c1ccc(CN2C=NS(=O)(=O)c3ccccc32)cc1 | 2 | -45 | 11 | -4 | 0
COc1cccc(C(=O)N2CCN(C3CCN(Cc4ccccc4)CC3)CC2)c1 | 90* | -20 | -2 | -2 | .
Cc1cc(S(=O)(=O)NCC(C)C)ccc1OCC(=O)NCC1CCCO1 (stereo unspecified) | 59* | -8 | -10 | -2 | -1
Cc1ccc(-c2nc(NC(=O)c3cc(C(C)(C)C)nn3C)sc2C)cc1Cl | . | -3 | -9 | 1 | -2
CCOC(=O)c1cc(-c2ccc(/C=N\n3cnnc3)o2)ccc1Cl | 7 | -8 | 1 | -3 | -5
COc1ccc(Nc2ccccc2N)cc1 | 92* | -3 | 11 | 2 | 14
CC(=O)c1c(C(=O)O)[nH]c(C(=O)O)c1C | -4 | -3 | -7 | 1 | -6
